Where two headings read alike, the source gives them in different places.
Experiments:
[1] = tested on: MCF-7 (ER+ breast adenocarcinoma) cells; test: MTT cytotoxicity assay, 72 h; format: cell-based, human; settings: for IC50: read-out: IC50, after 72 h incubation, MCF-7
How it was run: (§1)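 Cell lines (ATCC) grown in DMEM with […], 10% FCS and antibiotic–antimycotic at 37 °C, 5% CO2. […] IC50 was calculated from means of at least two or three independent experiments in triplicate or quadruplicate.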

[2] = tested on: MDA-MB-231 (ER− breast adenocarcinoma) cells; test: MTT cytotoxicity assay, 72 h; format: cell-based, human; settings: read-out: IC50, after 72 h incubation, MDA-MB-231
How it was run: as §1

[3] = tested on: PC-3 prostate cancer cells; test: MTT cytotoxicity assay, 72 h; format: cell-based, human
How it was run: as §1

[4] = tested on: HeLa cervical carcinoma cells; test: MTT cytotoxicity assay, 72 h; format: cell-based, human
How it was run: as §1

[5] = tested on: HT-29 colon adenocarcinoma cells; test: MTT cytotoxicity assay, 72 h; format: cell-based, human; settings: read-out: IC50, after 72 h incubation, HT-29
How it was run: as §1

[6] = tested on: A549 lung adenocarcinoma cells; test: MTT cytotoxicity assay, 72 h; format: cell-based, human; settings: read-out: IC50, after 72 h incubation, A549
How it was run: as §1

[7] = tested on: MRC-5 normal fetal lung fibroblasts; test: MTT cytotoxicity assay, 72 h; format: cell-based, human; settings: read-out: IC50, after 72 h incubation, MRC-5
[8] = tested on: CEM T-lymphoblastic leukemia cells; test: alamarBlue; format: cell-based, human; settings: read-out: IC50, after 72 h incubation, CEM
How it was run: (§2)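 CEM cells grown in RPMI 1640 with 20% FBS; G-361 and BJ cells in DMEM with 10% FBS. All media had 2 mM L-glutamine and 1% penicillin-streptomycin, 37 °C, 5% CO2. Six concentrations of compound, 0.2–50 μM (3× dilution), were applied for 72 h, with a resazurin (alamarBlue) read-out. IC50 came from means of at least two or three independent experiments in triplicate or quadruplicate.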

[9] = tested on: G-361 malignant melanoma cells; test: alamarBlue; format: cell-based, human; settings: read-out: IC50, after 72 h incubation, G-361
How it was run: as §2

[10] = tested on: BJ human foreskin fibroblasts; test: alamarBlue; format: cell-based; settings: read-out: IC50, after 72 h incubation, BJ, normal fibroblasts
How it was run: as §2

Row | SMILES | IC50 ([1]; MTT, 72 h) [µM] | IC50 ([2]; MTT, 72 h) [µM] | IC50 ([3]; read-out: IC50, after 72 h incubation, PC-3, MTT) [µM] | IC50 ([4]; read-out: IC50, after 72 h incubation, HeLa, MTT) [µM] | IC50 ([5]; MTT, 72 h) [µM] | IC50 ([6]; MTT, 72 h) [µM] | IC50 ([7]; MTT, 72 h, normal cells) [µM] | IC50 [8] [µM] | IC50 [9] [µM] | IC50 [10] [µM] | IC50 ([1]; Homo sapiens, MCF7, 72 h) [µM] | Toxicity toward MCF-7 tumor cells (in words) ([1]; MTT, 72 h) | IC50 ([2]; Homo sapiens, MDA-MB-231, 72 h) [µM] | IC50 ([3]; Homo sapiens, read-out: IC50, after 72 h incubation, PC-3) [µM] | IC50 ([4]; Homo sapiens, HeLa, read-out: IC50, after 72 h incubation, HeLa) [µM] | IC50 ([5]; Homo sapiens, HT-29, 72 h) [µM] | IC50 ([6]; Homo sapiens, A549, 72 h) [µM] | IC50 ([7]; Homo sapiens, MRC5, 72 h) [µM]
1 | N.N.[Cl][Pt][Cl] [Cis-Pt, cisplatin] | 1.6 | 2.6 | 4.5 | 2.1 | 4.1 | 3.2 | 0.2 | 0.8 | 4.5 | 9.6 | – | – | – | – | – | – | – | –
2 | C[C@]12CCC(=O)C(O)=C1CC[C@@H]1[C@@H]2CC[C@]2(C)C(=O)CC[C@@H]12 [For, formestane] | – | – | – | – | – | – | – | – | – | – | > 100 | no toxicity | 19.6 | 26.4 | 3.4 | > 100 | 38.6 | > 100
